Shown are actives, neighbours in structure and some others; about 5.7% of the full set was active somewhere.
Calb FLC: C. albicans growth modulation with fluconazole; AID 1979; C. albicans CaCi-2 (fluconazole-resistant clinical isolate) + fluconazole, Alamar Blue growth, 48 h; actives 0.57% (n = 300,000); growth inhibition, % (test concentration not listed);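 active = growth inhibition above about 58% in most replicates, limit read from the data, passing the limit was not always enough; inconclusive = exactly half the replicates above a set limit; inactive = most replicates below a set limit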;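 also: all wells also contain fluconazole at 8 µg/ml as a sub-toxic cotreatment; 0% = median of DMSO wells and 100% = median of geldanamycin control wells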
T cruzi repl: blocks replication of Trypanosoma cruzi; AID 1885; inhibition, % (no concentration beside the values); actives 1.4% (n = 300,000); T. cruzi beta-gal in NIH3T3, luminescence, 90 h;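 active = mean inhibition across valid replicates above about 55%, limit read from the data; inconclusive = mean below that limit but half or more replicates reach it; inactive = mean below it, under half of replicates reach it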;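 also: signal also drops with host cell toxicity which is not excluded here; 0% = plate median of DMSO wells and 100% = zero luminescence signal; higher percent means less beta-gal luminescence so fewer parasites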
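System: Mouse NIH/3T3 fibroblasts infected with β-gal-expressing T. cruzi Tulahuen C4 | Quantity: NIH/3T3 cells, 5,000 per well | Reagent: 5000 reporter trypomastigotes per well | Dosing: Compound pinned at 50 nL/well, DMSO | Schedule: 3 h host attachment, then at least 90 h co-culture | Detection: GalScreen luminescence, 60 min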
CSC inhib: blocks cancer stem cells; actives 1.1% (n = 300,000); inhibition, % at 7.5 µM; cancer stem cell-like cells viability, luminescence; in the data active = inhibition above about 75%; inconclusive = no clear call, values can overlap the other calls; tested in HMLE shEcad cells
SKKanGAS inh: SKKanGAS growth inhibition. S. pyogenes SKKanGAS, kanamycin growth, BacTiter-Glo, 6 h. inhibition, % at 7.5 µM. actives 1.3% (n = 300,000);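 active = mean replicate score, as percent of positive control median, at least 50; inconclusive = mean below 50 but one replicate at or above 50; inactive = mean and every replicate below 50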;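 also: strain carries kanamycin resistance gene driven by streptokinase promoter and grows in 40 µg/ml kanamycin; loss of luminescence reflects streptokinase promoter inhibition or plain growth inhibition; 0% = median of DMSO wells and 100% = positive control at its reference dose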
Beta apoptosis: beta cell apoptosis inhibition; INS-1E cytokine-induced death, ATP luminescence, 48 h; percent of positive-control rescue, neutral wells zero; protection from apoptosis, % (no concentration beside the values); actives 0.8% (n = 300,000);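 active = Every replicate reaches about 75%, or at least half do and their mean reaches it too, limit read from the data; inconclusive = At least half of replicates reach the limit but their mean does not; inactive = Under half of replicates reach the limit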;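 also: 0% = cytokine-treated negative control wells and 100% = positive control rescue; higher means more ATP so stronger rescue from cytokine killing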
Mdm2 MdmX PPI: human Mdm2/MdmX binding inhibition | SaOS-2 split-luciferase Mdm2/MdmX complementation, luminescence | inhibition, % at 8 µM | actives 3% (n = 330,000) | AID 485346;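 active = inhibition of at least 50% at 8 µM in the primary screen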
Target sequence (O15151 whole entry, looked up): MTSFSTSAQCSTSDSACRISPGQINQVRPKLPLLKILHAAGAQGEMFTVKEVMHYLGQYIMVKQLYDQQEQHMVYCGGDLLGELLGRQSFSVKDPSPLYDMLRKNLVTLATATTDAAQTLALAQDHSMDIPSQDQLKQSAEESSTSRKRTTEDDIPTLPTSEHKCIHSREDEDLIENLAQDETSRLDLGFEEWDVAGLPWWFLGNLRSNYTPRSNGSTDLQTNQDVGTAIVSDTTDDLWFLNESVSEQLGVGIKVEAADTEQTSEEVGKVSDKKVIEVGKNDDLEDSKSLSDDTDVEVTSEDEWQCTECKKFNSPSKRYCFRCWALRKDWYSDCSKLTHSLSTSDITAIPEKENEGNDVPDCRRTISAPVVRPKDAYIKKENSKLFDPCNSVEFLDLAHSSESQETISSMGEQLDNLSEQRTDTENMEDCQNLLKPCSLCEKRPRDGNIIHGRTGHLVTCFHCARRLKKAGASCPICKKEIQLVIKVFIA
Target sequence (Q00987 whole entry, looked up): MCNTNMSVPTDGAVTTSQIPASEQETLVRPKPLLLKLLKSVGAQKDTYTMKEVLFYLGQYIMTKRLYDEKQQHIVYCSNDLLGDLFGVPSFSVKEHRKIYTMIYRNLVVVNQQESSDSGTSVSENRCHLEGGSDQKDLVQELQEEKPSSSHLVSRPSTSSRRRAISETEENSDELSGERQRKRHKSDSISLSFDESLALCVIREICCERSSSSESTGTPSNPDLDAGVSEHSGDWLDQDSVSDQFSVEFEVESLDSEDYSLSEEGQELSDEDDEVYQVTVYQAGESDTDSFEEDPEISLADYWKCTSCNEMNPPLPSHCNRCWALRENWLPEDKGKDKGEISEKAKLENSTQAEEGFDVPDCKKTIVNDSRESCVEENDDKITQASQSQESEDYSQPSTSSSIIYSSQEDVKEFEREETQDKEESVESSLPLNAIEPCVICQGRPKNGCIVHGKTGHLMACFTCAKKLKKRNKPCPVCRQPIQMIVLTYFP
Mdm2-MdmX conf: confirmation of human Mdm2/MdmX interaction inhibitors; shares compounds with Mdm2 MdmX PPI; Mdm2-MdmX binding, luminescent assay; inhibition, % at 8 µM; actives 55% (n = 10,000); AID 489028; in the data active = inhibition above about 40%
FLuc counter: inhibits full-length luciferase, flagging false Mdm2/MdmX hits. shares compounds with Mdm2 MdmX PPI. SaOS-2 full-length luciferase counterscreen, luminescence. inhibition, % at 8 µM. actives 77% (n = 6,200);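 active = mean inhibition at 8 µM reaching about 37%, which flags the compound as non-specific, limit read from the data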;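 also: p53-null SaOS-2 cells with luciferase driven by a doxycycline-inducible promoter; compound on cells about two nights before reading with doxycycline added after day one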
* = called active by the depositor; ? = inconclusive; . = no result given; ! = a repeat was not active.

SMILES	Calb FLC	T cruzi repl	CSC inhib	SKKanGAS inh	Beta apoptosis	Mdm2 MdmX PPI	Mdm2-MdmX conf	FLuc counter
COC(=O)CCC(=O)NC(=S)Nc1ccc(S(=O)(=O)N2CCCC2)cc1	-10	-6	1	1	-6	-9	.	.
Cc1ccc(NC(=O)c2ccc(Nc3c([N+](=O)[O-])cc([N+](=O)[O-])cc3[N+](=O)[O-])cc2)cc1	9	59*	41	23	67	79*	8	.
COc1ccc(-n2c(SCC(=O)Nc3ncc(Cl)cc3Cl)nc3ccccc32)cc1	-16	9	44	26	21	91*	74*	29
Cc1cccc(/C=C/c2onc(C)c2S(=O)(=O)N2CCC(C(=O)N3CCC(C)CC3)CC2)c1	-11	1	-18	13	1	52*	11	.
CCN(c1ccccc1)S(=O)(=O)c1ccc2c(c1)N(C(C)=O)CCS2	-9	0	-12	0	-4	12	.	.
Cc1ccc(S(=O)(=O)Nc2ccc3c(c2)C(=O)N([C@H](C)CO)C[C@H](C)[C@@H](CN(C)C(=O)Nc2ccc(C(F)(F)F)cc2)O3)cc1	.	.	.	.	.	-9	.	.
CCc1cc2c(COC(=O)CCNS(=O)(=O)c3cccc(C(F)(F)F)c3)cc(=O)oc2cc1O	.	.	30	.	3	83*	-12	.
Cc1oc(-c2ccc(Cl)cc2)cc1C(=O)NC1CCN(Cc2ccccc2)CC1	-6	43	14	0	.	60*	28	.
O=C(NCc1ccc(F)cc1)C(c1ccccc1)c1ccccc1	-2	-6	14	17	-5	-9	.	.
Cc1ccc(Sc2ccc([N+](=O)[O-])cc2[N+](=O)[O-])nc1	33	25	67	-17	-7	-17	.	.
COc1cccc(CC(=O)Nc2ccc3c(c2)OC2(CCCC2)O3)c1	.	.	.	.	0	-21	.	.
CCOc1ccc(/C=N/NC(=O)c2cc3ccccc3cc2OC)cc1	-13	1	32	0	5	28	.	.
COc1ccc(C(=O)c2oc3nc(C)cc(C)c3c2N)cc1	-10	3	-17	7	4	-1	.	.
Cc1cc(C)cc(NC(=O)CCn2c(=S)[nH]c3ccccc3c2=O)c1	16	4	-11	3	9	65*	15	.
CCN1C(=O)[C@H]2[C@@H](c3ccc(-c4cccc(Cl)c4)c(OC)c3)N[C@@](Cc3ccccc3)(C(=O)OC)[C@H]2C1=O	10	-3	13	19	4	52*	29	54*
Cc1ccc2c(c1)C(=O)C(=O)N2CC1COc2ccccc2O1 (stereo not given)	-20	21	12	1	1	35	.	.
O=C(Nc1nc2cc3c(cc2s1)OCCO3)C1=COCCO1	-4	-5	13	27	20	87*	83*	39*
Cc1onc(-c2ccccc2)c1C(=O)Nc1sc2c(c1C#N)CCC2	8	-8	.	7	.	55*	60*	49*
O=C(OCc1ccccc1)/C(=C(\O)c1ccccc1Br)c1ccc(-c2ccccc2)cn1	2	-9	24	6	9	19	.	.
Cc1ccsc1/C=C1\SC(N2CC(C)OC(C)C2)=NC1=O (stereo not given)	12	-13	-15	2	-5	-37	.	.
Cc1cc(C)n(CCC(=O)Nc2ccc(-c3ccno3)cc2)n1	24	4	1	8	-7	-10	.	.
COc1cccc(N2CCN(C(=O)c3ccc(CS(=O)c4ccc(C)cc4)o3)CC2)c1 (stereo not given)	-6	-16	56	1	16	58*	52*	61*
O=C(Nc1ccc2c(c1)oc1ccccc12)c1ccc2c(c1)OCO2	-6	-4	25	7	15	-36	.	.
Cc1ccccc1NC(=O)Cc1nnc(NC(=O)Nc2ccccc2F)s1	3	-12	15	-13	1	77*	10	.
O=C(Cc1cccs1)Nc1nc2c(s1)CCCC2	-22	-6	-1	8	1	56*	47*	90*
SMILES	Calb FLC	T cruzi repl	CSC inhib	SKKanGAS inh	Beta apoptosis	Mdm2 MdmX PPI	Mdm2-MdmX conf	FLuc counter
O=[N+]([O-])c1ccc2ncnc(N3CCN(Cc4ccc5c(c4)OCO5)CC3)c2c1	-113	-21	-13	3	16	74*	65*	24
Nc1ccc(C(=O)OCc2ccncc2)cc1[N+](=O)[O-]	8	-7	-13	10	-13	3	.	.
C=CCSC1=NNC(c2ccc(C(C)(C)C)cc2)=NN1	4	10	-5	4	-1	-43	.	.
CCOc1ccc2ccccc2c1/C=N/NC(=O)CNC(=O)c1ccccc1O	-2	-7	-7	2	.	9	.	.
O=C(O)C1=CC(=C(c2ccc(O)c(C(=O)O)c2)c2ccc(O)c(C(=O)O)c2)C=CC1=O	.	.	-14	.	0	.	.	.
COc1ccc2c(c1)OC[C@H]1[C@H]2N2C(=O)c3cc(OC)c(OC)cc3NC(=O)[C@@]2(C)[C@H]1c1ccccc1	.	.	4	.	12	58*	35	.
Cc1ccc(S(=O)(=O)N2CCOCC2)cc1NC(=O)CSc1nc2ccccc2c(=O)n1Cc1ccccc1	-5	19	.	11	.	30	.	.
COc1cccc(CNC(=O)Cc2ccc(-c3ccccc3)cc2)c1	-2	19	.	22	0	67*	59*	61*
O=C1/C(=C/c2ccccc2[N+](=O)[O-])COc2ccccc21	?	5	-27	15	-11	98*	45*	3
COc1ccc(CNC(=O)Cn2cnc3c(NCc4ccccc4)ncnc32)cc1	.	.	.	.	.	61*	28	.
Nc1cc2ccncc2c2ccccc12	.	9	-12	14	4	84*	84*	50*
O=C(N/N=C/c1cc([N+](=O)[O-])ccc1O)c1ccc(COc2ccc3c(c2)CCC3)o1	93*	?	101*	21	105*	94*	72*	51*
COc1cc(NC(=O)c2cccc([N+](=O)[O-])c2)ccc1NC(=O)c1cc2ccccc2o1	0	0	4	0	11	81*	31	88*
COc1ccc(NS(=O)(=O)c2cc(NC(=O)c3cc(F)c(F)cc3Cl)ccc2N2CCOCC2)cc1	.	.	-4	.	13	51*	12	.
COc1cccc(-c2ccc3ncnc(NCc4ccc5c(c4)OCO5)c3c2)c1	.	.	.	.	-27	74*	76*	53*
CCCCCCC(=O)Nc1ccc(C(=O)N/N=C/c2cccnc2)cc1	-24	-1	53	-2	-2	1	.	.
COc1ccc(OCCCn2cc(/C=C3/C(=N)N4C=C(C)SC4=NC3=O)c3ccccc32)cc1	2	41	10	35	11	65*	71*	69*
